Activity calls are given as the source filed them.
Assays:
Assay type in all cases: functional, organism-based
Phaedon cochleariae [1] = assay: Insecticidal activity against Phaedon cochleariae larvae in disk of Chinese cabbage leaf treated as spray
Spodoptera frugiperda = assay: Insecticidal activity against Spodoptera frugiperda larvae in disk of maize leaf treated as spray
Phaedon cochleariae [2] = assay: Insecticidal activity against Phaedon cochleariae larvae in disk of Chinese cabbage leaf at 500 g/ha treated as spray
How it was run: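 This was sprayed on Chinese cabbage leaf disks. Once dry, disks were infested with mustard beetle larvae and mortality was scored after a set time. "+" denotes ≥80% larvae killed; n.a. denotes none killed.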

SMILES	Activity (Phaedon cochleariae [1])	Activity (Spodoptera frugiperda)	Activity (Phaedon cochleariae [2])
O=C1OCC2=C1C(c1cc(Cl)ccc1Cl)c1cc3c(cc1N2)OCO3 (centres undefined)	inactive	inactive	–
COc1ccc(C2C3=C(O)OCC3=Nc3cc4c(cc32)OCO4)cc1 (centres undefined)	inactive	inactive	–
O=C1OCC2=C1C(c1cccc(Br)c1)c1cc3c(cc1O2)OCO3 (centres undefined)	inactive	inactive	–
COc1cc(OC)cc(C2C3=C(COC3=O)Nc3cc(-c4ccccc4)ccc32)c1 (centres undefined)	inactive	inactive	–
O=C1OC2(CCCCC2)C2=C1C(c1cccc(Cl)c1)c1cc3c(cc1N2)OCO3 (centres undefined)	inactive	inactive	–
COc1cc(OC)cc(C2C3=C(COC3=O)Nc3ccc(OC(C)C)cc32)c1 (centres undefined)	inactive	inactive	–
O=C1OCC2=C1C(c1cccc(OC(F)(F)F)c1)c1cc3c(cc1O2)OCO3 (centres undefined)	inactive	inactive	–
O=C1OCC2=C1C(c1cc(Cl)cc(Cl)c1)c1cc3c(cc1O2)OCO3 (centres undefined)	inactive	inactive	–
COc1cc(OC)cc(C2C3=C(COC3=O)Oc3cc(OC)ccc32)c1 (centres undefined)	inactive	inactive	–
CC1(C)OC(=O)C2=C1Nc1cc3c(cc1C2c1cccc(Cl)c1)OCO3 (centres undefined)	–	inactive	Active
O=C1OCC2=C1C(c1cccc(Cl)c1)c1cc3c(cc1O2)OCO3 (centres undefined)	inactive	inactive	–
O=C1OCC2=C1C(c1cccc(OC(F)F)c1)c1cc3c(cc1O2)OCO3 (centres undefined)	inactive	inactive	–
OC1=C2C(=Nc3cc4c(cc3C2c2ccccc2)OCO4)CO1 (centres undefined)	inactive	–	–
COc1cc(C2(C)C3=C(COC3=O)Nc3cc(Cl)ccc32)cc(OC)c1OC (centres undefined)	inactive	inactive	–
COc1cc(OC)cc(C2C3=C(COC3=O)Oc3c2ccc(OC)c3OC)c1 (centres undefined)	inactive	inactive	–
CC1(c2cccc(Cl)c2)C2=C(COC2=O)Nc2ccc(Cl)cc21 (centres undefined)	inactive	inactive	–
COc1cc(OC)cc(C2C3=C(COC3=O)Nc3cc(Oc4ccccc4)ccc32)c1 (centres undefined)	inactive	inactive	–
COc1cc(OC)cc(C2C3=C(Nc4cc5c(cc42)OCO5)C(C)(C)COS3(=O)=O)c1 (centres undefined)	inactive	inactive	–
Clc1cccc(C2C3=C(CCC3)Nc3cc4c(cc32)OCO4)c1 (centres undefined)	inactive	inactive	–
O=C1OCC2=C1C(c1cccc(Cl)c1Cl)c1cc3c(cc1N2)OCO3 (centres undefined)	inactive	inactive	–
COc1cc(OC)cc(C2C3=C(COC3=O)Nc3cc(C)c(C)cc32)c1 (centres undefined)	inactive	inactive	–
COc1cc(C2C3=C(COC3=O)Nc3cc(Cl)ccc32)cc(OC)c1OC (centres undefined)	inactive	inactive	–
COc1cc(OC)cc(C2C3=C(Nc4cc5c(cc42)OCO5)C(C)(C)NC3=O)c1 (centres undefined)	inactive	inactive	–
COc1cc(OC)cc(C2C3=C(COC3=O)Nc3cc(OC(F)F)c(OC(F)F)cc32)c1 (centres undefined)	inactive	inactive	–

SMILES	Activity (Phaedon cochleariae [1])	Activity (Spodoptera frugiperda)	Activity (Phaedon cochleariae [2])
O=C1OC2(CCCC2)C2=C1C(c1cccc(Cl)c1)c1cc3c(cc1N2)OCO3 (centres undefined)	–	inactive	Active
COc1cc(OC)cc(C2C3=C(COC3=O)Nc3c(C)cc(C)cc32)c1 (centres undefined)	inactive	inactive	–
O=C1OCC2=C1C(c1cc(Cl)cc(Cl)c1Cl)c1cc3c(cc1N2)OCO3 (centres undefined)	inactive	inactive	–
CC(C)(C)OC(=O)N1CC2=C(C1=O)C(c1cccc(Cl)c1)c1cc3c(cc1N2)OCO3 (centres undefined)	–	inactive	–
COc1cc(OC)cc(C2C3=C(COC3=O)Nc3cc(C)ccc32)c1 (centres undefined)	–	–	Active
O=C1OCC2=C1C(c1cccc(OCCO)c1)c1cc3c(cc1N2)OCO3 (centres undefined)	inactive	–	–
CCOc1cc2c(cc1OCC)C(c1cc(OC)cc(OC)c1)C1=C(COC1=O)N2 (centres undefined)	inactive	inactive	–
COc1cc2c(cc1OC)N(C)C1=C(C(=O)OC1)C2c1cc(OC)c(OC)c(OC)c1 (centres undefined)	inactive	inactive	–
COc1cc(OC)cc(C2C3=C(CCCC3=O)Nc3cc4c(cc32)OCO4)c1 (centres undefined)	inactive	inactive	–
COc1cc(C2C3=C(CN(C(=O)OC(C)(C)C)C3=O)Nc3cc4c(cc32)OCO4)cc(OC)c1OC (centres undefined)	inactive	inactive	–
COc1cc(C2C3=C(CNC3=O)Nc3cc4c(cc32)OCO4)cc(OC)c1OC (centres undefined)	–	inactive	Active
O=C1CCCC2=C1C(c1cccc(Cl)c1)c1cc3c(cc1N2)OCO3 (centres undefined)	inactive	inactive	–
CC1(C)COS(=O)(=O)C2=C1Nc1cc3c(cc1C2c1cccc(Cl)c1)OCO3 (centres undefined)	–	inactive	Active
COc1cccc(C2C3=C(COC3=O)Nc3cc4c(cc32)OCO4)c1OC (centres undefined)	inactive	inactive	–
O=C1OCC2=C1C(c1ccc3c(c1)OC(F)(F)O3)c1cc3c(cc1N2)OCO3 (centres undefined)	inactive	inactive	–
COc1cc(OC)cc(C2C3=C(COC3=O)Nc3cc(OCc4ccccc4)ccc32)c1 (centres undefined)	inactive	inactive	–
COc1cc(OC)cc(C2C3=C(COC3=O)Nc3cc(OC)c(Cl)cc32)c1 (centres undefined)	inactive	inactive	–
COc1cc(OC)cc(C2C3=C(CN(C(C)C)C3=O)Nc3cc4c(cc32)OCO4)c1 (centres undefined)	inactive	inactive	–
COc1cc(OC)cc(C2C3=C(Nc4cc5c(cc42)OCO5)C(C)(C)COC3=O)c1 (centres undefined)	inactive	inactive	–
O=S1(=O)CCC2=C1C(c1cccc(Cl)c1)c1cc3c(cc1N2)OCO3 (centres undefined)	inactive	inactive	–
CC1(C)NC(=O)C2=C1Nc1cc3c(cc1C2c1cccc(Cl)c1)OCO3 (centres undefined)	–	inactive	Active
COc1cc(C2C3=C(COC3=O)Oc3cc4c(cc32)OCO4)cc(Br)c1OC (centres undefined)	–	inactive	Active
COc1cc(OC)cc(C2C3=C(Nc4cc5c(cc42)OCO5)C(C)(CC(C)C)NC3=O)c1 (centres undefined)	inactive	inactive	–
CC1(C)OS(=O)(=O)C2=C1Nc1cc3c(cc1C2c1cccc(Cl)c1)OCO3 (centres undefined)	–	inactive	Active

SMILES	Activity (Phaedon cochleariae [1])	Activity (Spodoptera frugiperda)	Activity (Phaedon cochleariae [2])
CC1(C)CC(=O)C2=C(C1)Nc1cc3c(cc1C2c1cccc(Cl)c1)OCO3 (centres undefined)	inactive	inactive	–
COc1cc(OC)cc(C2C3=C(Nc4cc5c(cc42)OCO5)C(C)(C)ON(C)C3=O)c1 (centres undefined)	inactive	inactive	–
COc1cc(OC)cc(C2C3=C(CN(C(=O)OC(C)(C)C)C3=O)Nc3cc4c(cc32)OCO4)c1 (centres undefined)	inactive	inactive	–
O=C1OCC2=C1C(c1ccc(F)c(Br)c1)c1cc3c(cc1N2)OCO3 (centres undefined)	–	–	Active
O=C1OCC2=C1C(c1cccc(Cl)c1)c1cc(Cl)ccc1N2 (centres undefined)	inactive	inactive	–
COc1cc(OC)cc(C2C3=C(COC3=O)Nc3cc(C(C)(C)C)ccc32)c1 (centres undefined)	inactive	inactive	–
COc1cc(OC)cc(C2C3=C(CNC3=O)Nc3cc4c(cc32)OCO4)c1 (centres undefined)	–	inactive	Active
COc1cc(OC)cc(C2C3=C(COC3=O)Nc3cc(OC(F)(F)F)ccc32)c1 (centres undefined)	inactive	inactive	–
COc1cc(OC)cc(C2C3=C(COC3=O)Nc3cc(O)ccc32)c1 (centres undefined)	inactive	inactive	–
O=S1(=O)CCCC2=C1C(c1cccc(Cl)c1)c1cc3c(cc1N2)OCO3 (centres undefined)	inactive	inactive	–
COc1cc2c(cc1OC)C(c1cc(OC)c(OC)c(OC)c1)C1=C(O)OCC1=N2 (centres undefined)	inactive	inactive	–
CC1(C)CS(=O)(=O)C2=C1Nc1cc3c(cc1C2c1cccc(Cl)c1)OCO3 (centres undefined)	inactive	inactive	–
CCN1C2=C(C(=O)OC2)C(c2cc(OC)cc(OC)c2)c2cc(OC)c(OC)cc21 (centres undefined)	inactive	inactive	–
COc1cc(OC)cc(C2C3=C(COC3=O)Nc3cc(OC)c(OC)c(OC)c32)c1 (centres undefined)	inactive	inactive	–
COc1cc(OC)cc(C2C3=C(COC3=O)Nc3cc(C)cc(C)c32)c1 (centres undefined)	inactive	inactive	–
COc1ccc2c(c1)OC1=C(C(=O)OC1)C2c1cccc(Cl)c1 (centres undefined)	inactive	inactive	–
Clc1cccc(C2C3=C(CCCC3)Nc3cc4c(cc32)OCO4)c1 (centres undefined)	inactive	inactive	–
O=C1C2=C(C(=O)C1c1ccccc1)C(c1cccc(Cl)c1)c1cc3c(cc1N2)OCO3 (centres undefined)	inactive	inactive	–
COc1cc(OC)cc(C2C3=C(COC3=O)Nc3cc(OCc4ccccc4)c(Br)cc32)c1 (centres undefined)	inactive	inactive	–
COc1cc(OC)cc(C2(C)C3=C(COC3=O)Nc3cc4c(cc32)OCO4)c1 (centres undefined)	inactive	inactive	–
O=C1OCC2=C1C(c1ccc(Cl)cc1)c1cc3c(cc1N2)OCO3 (centres undefined)	inactive	inactive	–
COc1cc(OC)cc(C2C3=C(COC3=O)Nc3cc4c(cc32)OC(F)(F)O4)c1 (centres undefined)	–	inactive	Active
Cc1ccc2c(c1)N(C)C1=C(C(=O)OC1)C2c1ccc(Cl)cc1 (centres undefined)	inactive	inactive	–
COc1cc(OC)cc(C2C3=C(COC3=O)Nc3c(OC)ccc(OC)c32)c1 (centres undefined)	inactive	inactive	–
